Laboratory results as given in ChEMBL document CHEMBL1135145, “Synthesis and bioactivities of novel 4,5,6,7-tetrahydrothieno[2,3-c]pyridines as inhibitors of tumor necrosis factor-alpha (TNF-alpha) production” (Bioorg Med Chem Lett, 2002).

Key:
Type in all cases: functional
[1] = species on record: Rattus norvegicus; test: In vitro inhibition of lipopolysaccharide stimulated tumor necrosis factor-alpha production in rat whole blood
Outline: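 Rat whole blood diluted to 50% in RPMI-1640 containing streptomycin and penicillin. Compound in DMSO, or DMSO vehicle, preincubated for 30 min at 37 °C in 5% CO2. Stimulated with 10 µg/mL LPS (E. coli B055:B5) and incubated 4 h under the same conditions. IC50 taken for inhibition of TNF-α production.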

[2] = test system: Rattus norvegicus; test: Compound was evaluated in vivo for the inhibition of LPS-stimulated serum TNF-alpha production in rat after oral administration at a dose 50 mg/kg
Outline: (§1)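 Male SD rats, 6 weeks old, given compound orally as a suspension in 0.5% CMC. LPS (E. coli B055:B5, 0.1 mg/kg) injected iv 1 h after dosing. Animals killed and bled 90 min later. Serum TNF-α measured by ELISA. ED50 derived from TNF-α yield relative to LPS controls without compound.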

[3] = test system: Rattus norvegicus; test: Compound was evaluated in vivo for the inhibition of LPS-stimulated serum TNF-alpha production in rat after oral administration of the compound; outline: as §1
[4] = test system: Rattus norvegicus; test: Compound was evaluated in vivo for the inhibition of LPS-stimulated serum TNF-alpha production in rat after oral administration at a dose 100 mg/kg; outline: as §1

| SMILES | IC50 [1] | also measured |
| --- | --- | --- |
| CC(=O)N1CCc2c(sc(N(CC(C)C)CC(C)C)c2C(=O)c2ccccc2Cl)C1 | 30 µM |  |
| COc1ccc(C(=O)c2c(NC(C)=O)sc3c2CCN(C(C)=O)C3)cc1 | 26 µM |  |
| CC(=O)N1CCc2c(sc(NC(=O)C(C)C)c2C(=O)c2ccc(Cl)cc2)C1 | > 100 µM |  |
| CC(=O)N1CCc2c(sc(NC(=O)C3CC3)c2C(=O)c2cccc(Cl)c2)C1 | 20 µM |  |
| CC(C)C(=O)Nc1sc2c(c1C(=O)c1ccccc1Cl)CCN(C(=O)C1CC1)C2 | 2.6 µM |  |
| CC(=O)N1CCc2c(sc(NC(=O)C(C)C)c2C(=O)c2ccccc2Cl)C1 | 2.6 µM | inhibition in vivo at 50 mg/kg [2]: 2.4% |
| CCOC(=O)c1c(NC(=O)c2cccnc2)sc2c1CCN(C(C)=O)C2 | 22 µM |  |
| CC(=O)N1CCc2c(sc(NC(=O)C(C)(C)C)c2C(=O)c2ccccc2Cl)C1 | 3.4 µM |  |
| CC(=O)N1CCc2c(sc(NC(=O)C(C)C)c2C(=O)c2ccccc2)C1 | 3 µM | inhibition in vivo at 50 mg/kg [2]: 35% |
| CCN(CC)C(=O)N(C)c1sc2c(c1C(=O)c1ccccc1Cl)CCN(C(C)=O)C2 | 10 µM |  |
| CC(=O)N1CCc2c(sc(NC(=O)C(C)(C)C)c2Cc2ccccc2Cl)C1 | 29 µM |  |
| COc1ccc(C(=O)c2c(NC(C)=O)sc3c2CCN(C(C)=O)C3)cc1OC | 46 µM |  |
| Nc1sc2c(c1C(=O)c1ccccc1Cl)CCNC2 | > 100 µM |  |
| CCOC(=O)c1c(NC(=O)C2CC2)sc2c1CCN(C(C)=O)C2 | 10 µM | inhibition in vivo at 50 mg/kg [2]: 64.2% |
| CC(=O)N1CCc2c(sc(N)c2C(=O)c2ccccc2Cl)C1 | 72 µM |  |
| CC(C)C(=O)Nc1sc2c(c1C(=O)c1ccccc1Cl)CCN(Cc1ccccc1)C2 | 5 µM |  |
| CCc1c(NC(=O)C(C)C)sc2c1CCN(C(C)=O)C2 | 23 µM |  |
| CC(=O)N1CCc2c(sc(NC(=O)c3cccnc3)c2C(=O)c2ccccc2Cl)C1 | 12 µM |  |
| CC(=O)N1CCc2c(sc(NC(=O)C3CCCCC3)c2C(=O)c2ccccc2Cl)C1 | 39 µM |  |
| CC(C)C(=O)Nc1sc2c(c1C(=O)c1ccccc1Cl)CCN(C)C2 | 2 µM |  |
| CC(=O)N1CCc2c(sc(NC(=O)C3CC3)c2C(=O)c2ccccc2Cl)C1 | 3 µM | inhibition in vivo at 50 mg/kg [2]: 35% |
| CC(=O)N1CCc2c(sc(NC(=O)c3ccccc3)c2C(=O)c2ccccc2)C1 | 48 µM |  |
| CC(=O)N1CCc2c(sc(NC(=O)C(C)Br)c2C(=O)c2ccccc2Cl)C1 (configuration not stated) | 6 µM |  |
| CC(=O)N1CCc2c(sc(NC(=O)C(C)(C)C)c2C(O)c2ccccc2Cl)C1 (configuration not stated) | 19 µM |  |

| SMILES | IC50 [1] | also measured |
| --- | --- | --- |
| CCN1CCc2c(sc(N(CC)C(=O)C(C)C)c2C(=O)c2ccccc2Cl)C1 | 10 µM |  |
| CC(=O)Nc1sc2c(c1C(=O)c1ccccc1Cl)CCN(C(C)=O)C2 | 9.5 µM |  |
| CC(=O)N1CCc2c(sc(NC(=O)CCc3ccccc3)c2C(=O)c2ccccc2Cl)C1 | > 100 µM |  |
| O=C(c1ccccc1Cl)c1c(NC(=O)C2CC2)sc2c1CCN(C(=O)C1CC1)C2 | 0.9 µM |  |
| CCC(=O)Nc1sc2c(c1C(=O)c1ccccc1Cl)CCN(C(C)=O)C2 | 15 µM |  |
| CC(=O)N1CCc2c(sc(NC(=O)C(C)C)c2C(=O)c2ccccc2C)C1 | 3.9 µM | inhibition in vivo at 50 mg/kg [2]: 3.9% |
| CC(=O)N1CCc2c(sc(NC(=O)c3cccnc3)c2C(=O)c2cccc(Cl)c2)C1 | 36 µM |  |
| CCN1CCc2c(sc(NC(=O)C(C)C)c2C(O)c2ccccc2Cl)C1 (configuration not stated) | 100 µM |  |
| CC(=O)N1CCc2c(sc(NC(=O)c3ccc(F)cc3)c2C(=O)c2ccccc2Cl)C1 | 100 µM |  |
| O=C(Nc1sc2c(c1C(=O)c1ccccc1Cl)CCN(C(=O)C1CC1)C2)c1ccccc1 | > 100 µM |  |
| CCOC(=O)c1c(NC(=O)C(C)C)sc2c1CCN(C(C)=O)C2 | 22 µM | inhibition in vivo at 50 mg/kg [2]: 49.1% |
| CCN(CC)C(=O)Nc1sc2c(c1C(=O)c1ccccc1Cl)CCN(C(C)=O)C2 | 0.51 µM |  |
| CC(=O)N1CCc2c(C(=O)c3ccccc3Cl)csc2C1 | 38 µM |  |
| CC(=O)N1CCc2c(sc(NC(=O)/C=C/c3ccccc3)c2C(=O)c2ccccc2Cl)C1 | > 100 µM |  |
| CC(=O)N1CCc2c(sc(NC(=O)C(C)C)c2C(C)O)C1 (configuration not stated) | 38 µM |  |
| COc1cccc(OC)c1C(=O)c1c(NC(C)=O)sc2c1CCN(C(C)=O)C2 | 88 µM |  |
| CN1CCc2c(sc(NC(=O)C3CC3)c2C(=O)c2ccccc2Cl)C1 | 1.3 µM |  |
| O=C(c1ccccc1Cl)c1c(NC(=O)C2CC2)sc2c1CCN(Cc1ccccc1)C2 | 6.5 µM |  |
| CC(=O)c1c(NC(=O)C2CC2)sc2c1CCN(C(C)=O)C2 | 28 µM | inhibition in vivo at 50 mg/kg [2]: 31.3% |
| CC(=O)N1CCc2c(sc(NC(=O)C(C)Cl)c2C(=O)c2ccccc2Cl)C1 (configuration not stated) | 12 µM |  |
| CC(=O)N1CCc2c(sc(NC(=O)C3CCC3)c2C(=O)c2ccccc2Cl)C1 | 2.9 µM |  |
| CC(=O)N1CCc2c(sc(N(C)C(=O)C3CC3)c2C(=O)c2ccccc2Cl)C1 | 74 µM |  |
| CC(C)C(=O)Nc1sc2c(c1C(=O)c1ccccc1Cl)CCNC2 | 4 µM |  |
| O=C(Nc1sc2c(c1C(=O)c1ccccc1Cl)CCN(C(=O)C1CC1)C2)c1cccnc1 | 3.9 µM |  |

| SMILES | IC50 [1] | also measured |
| --- | --- | --- |
| CC(=O)c1c(NC(=O)C(C)C)sc2c1CCN(C(C)=O)C2 | 35 µM | inhibition in vivo at 50 mg/kg [2]: 22.7% |
| O=C(Nc1sc2c(c1C(=O)c1ccccc1Cl)CCN(Cc1ccccc1)C2)c1cccnc1 | 7.1 µM |  |
| CC(=O)N1CCc2c(sc(NC(=O)CCl)c2C(=O)c2ccccc2Cl)C1 | > 100 µM |  |
| CC(=O)N1CCc2c(sc(NC(=O)C(C)C)c2C(=O)c2cccc(Cl)c2)C1 | 7.6 µM |  |
| CCN(CC)C(=O)Nc1sc2c(c1C(=O)c1c(OC)cccc1OC)CCN(C(C)=O)C2 | 3.8 µM |  |
| CC(=O)N1CCc2c(sc(NC(=O)C3CC3)c2C(=O)c2ccccc2C)C1 | 2.9 µM | inhibition in vivo at 50 mg/kg [2]: 58.6% |
| CC(C)CN(CC(C)C)c1sc2c(c1C(=O)c1ccccc1Cl)CCN(C(=O)C1CC1)C2 | > 100 µM |  |
| O=C(c1ccccc1Cl)c1c(N(CC2CCCCC2)CC2CCCCC2)sc2c1CCN(C(=O)C1CC1)C2 | > 100 µM |  |
| CC(=O)N1CCc2c(sc(NC(=O)C(C)N)c2C(=O)c2ccccc2Cl)C1 (configuration not stated) | 8 µM |  |
| CCCCCCC(=O)Nc1sc2c(c1C(=O)c1ccccc1Cl)CCN(C(C)=O)C2 | > 100 µM |  |
| CC(=O)N1CCc2c(sc(N(C)C(=O)C(C)C)c2C(=O)c2ccccc2Cl)C1 | 33 µM |  |
| CC(=O)N1CCc2c(sc(NC(=O)c3cccnc3)c2C(=O)c2ccccc2)C1 | 14 µM |  |
| CC(=O)N1CCc2c(sc(NC(=O)C3CC3)c2C(=O)c2ccccc2)C1 | 3 µM | inhibition in vivo at 50 mg/kg [2]: 34.1% |
| O=C(Nc1sc2c(c1C(=O)c1ccccc1Cl)CCN(Cc1ccccc1)C2)c1ccccc1 | > 100 µM |  |
| CC(=O)N1CCc2c(sc(NC(=O)c3ccncc3)c2C(=O)c2ccccc2Cl)C1 | 21 µM |  |
| CC(=O)N1CCc2c(sc(NC(=O)c3ccccc3)c2C(=O)c2ccccc2Cl)C1 | 46 µM |  |
| CCN1CCc2c(sc(NC(=O)C(C)C)c2C(=O)c2ccc3c(c2)OCO3)C1 | 78 µM |  |
| CC(=O)N1CCc2c(sc(N(CC3CCCCC3)CC3CCCCC3)c2C(=O)c2ccccc2Cl)C1 | 100 µM |  |
| CCN1CCc2c(sc(NC(=O)C(C)C)c2C(=O)c2ccccc2Cl)C1 | 0.92 µM |  |
| CCNC(=O)Nc1sc2c(c1C(=O)c1ccccc1Cl)CCN(C(C)=O)C2 | 10 µM |  |
| C[C@@H]1C[C@H]2[C@@H]3CCC4=CC(=O)C=C[C@]4(C)[C@@]3(F)[C@@H](O)C[C@]2(C)[C@@]1(O)C(=O)CO [DEXAMETHASONE] | 0.02 µM | ED50 [3]: 0.12 mg/kg |
| CC(=O)CCCCn1c(=O)c2c(ncn2C)n(C)c1=O [PENTOXIFYLLINE] | 40 µM | inhibition in vivo at 100 mg/kg [4]: 74.4% |
